Active and inactive are the calls of the source. The rule behind the calls is not given here.
Key:
Format in all cases: functional, organism-based
Mus musculus [1] = test: Antidiabetic activity in STZ-induced Kunming mouse model of diabetes assessed as increase in Lackno-spiraceae NK4A136 level in feces at 31.25 to 125 mg/kg, po administered QD administered via gavage for 4 weeks by 16S rDNA based Illumina sequencing method
Mus musculus [2] = test: Antidiabetic activity in po dosed STZ-induced Kunming mouse model of diabetes assessed as increase in Firmicutes level in feces administered QD administered via gavage for 4 weeks by 16S rDNA based Illumina sequencing method
Mus musculus [3] = test: Antidiabetic activity in STZ-induced Kunming mouse model of diabetes assessed as decrease in LDL-C level at 62.5 to 125 m/kg, po administered QD administered via gavage for 4 weeks
How it was run: (§1)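 STZ/high-fat-diet diabetic Kunming mice (n=10/group) were gavaged daily for 28 days at 31.25–125 mg/kg. After an overnight fast, orbital-sinus blood was taken and plasma was spun at 1000g, 4 °C. TC, TG and HDL-C were measured by kit. LDL-C was calculated by Friedewald: TC − (HDL-C + TG/2.2), with TG below 4.5 mmol/L. Data are mean ± SD, Duncan's test.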

Mus musculus [4] = test: Antidiabetic activity in STZ-induced Kunming mouse model of diabetes assessed as decrease in pyruvic acid level at 31.25 to 125 m/kg, po administered QD administered via gavage for 4 weeks
How it was run: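 Diabetic mice (high-fat diet plus STZ 35 mg/kg i.p.) were dosed by gavage once daily for 28 days at 31.25–125 mg/kg. After an overnight fast at endpoint, liver and plasma were collected. ALT, hepatic glycogen and pyruvic acid were measured with commercial kits.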

Mus musculus [5] = test: Antidiabetic activity in STZ-induced Kunming mouse model of diabetes assessed as increase in Alistipes level in feces at 31.25 to 125 mg/kg, po administered QD administered via gavage for 4 weeks by 16S rDNA based DNA sequencing analysis
Mus musculus [6] = test: Antidiabetic activity in po dosed STZ-induced Kunming mouse model of diabetes assessed as decrease in IRS-1 (Ser 307 residues) expression in liver administered QD administered via gavage for 4 weeks by Western blot analysis
How it was run: (§2)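 Livers from diabetic mice after 28 days of daily gavage (31.25–125 mg/kg) were homogenized and spun at 14 000g, 4 °C. Proteins were run on 10% SDS-PAGE and transferred to PVDF, then blocked in 5% milk for 1 h. Primary antibodies (GK, PK, PFK, PCB, PEPCK, FBPase, G-6-Pase, p-IR Tyr999, p-IRS-1 Ser307) were applied for 1 h at 25 °C, followed by HRP anti-rabbit IgG and ECL detection. Mean ± SD, Duncan's test.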

Mus musculus [7] = test: Antidiabetic activity in STZ-induced Kunming mouse model of diabetes assessed as reduction in TG level at 31.25 to 125 m/kg, po administered QD administered via gavage for 4 weeks; how it was run: as §1
Mus musculus [8] = test: Antidiabetic activity in po dosed STZ-induced Kunming mouse model of diabetes assessed as reduction in fasting serum insulin level administered QD administered via gavage for 4 weeks
How it was run: (§3)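 Fasting serum insulin was measured by commercial kit on plasma from orbital-sinus blood taken after an overnight fast at day 28. HOMA-IR was derived to assess insulin sensitivity. Diabetic mice were gavaged daily at 31.25–125 mg/kg. Mean ± SD, Duncan's test.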

Mus musculus [9] = test: Antidiabetic activity in STZ-induced Kunming mouse model of diabetes assessed as decrease in Bacteroidales S24-7 level in feces at 62.5 to 125 mg/kg, po administered QD administered via gavage for 4 weeks by 16S rDNA based DNA sequencing analysis
Mus musculus [10] = test: Antidiabetic activity in STZ-induced Kunming mouse model of diabetes assessed as decrease in Ruminococcus level in feces at 31.25 to 125 mg/kg, po administered QD administered via gavage for 4 weeks by 16S rDNA based DNA sequencing analysis
Mus musculus [11] = test: Antidiabetic activity in STZ-induced Kunming mouse model of diabetes assessed as decrease in Rumino-coccaceae UCG-014 level in feces at 31.25 to 125 mg/kg, po administered QD administered via gavage for 4 weeks by 16S rDNA based Illumina sequencing method
Mus musculus [12] = test: Antidiabetic activity in STZ-induced Kunming mouse model of diabetes assessed as increase in GK expression level in liver at 62.5 to 125 m/kg, po administered QD administered via gavage for 4 weeks by Western blot analysis; how it was run: as §2
Mus musculus [13] = test: Antidiabetic activity in STZ-induced Kunming mouse model of diabetes assessed as down regulation of PEPCK expression level in liver at 62.5 to 125 m/kg, po administered QD administered via gavage for 4 weeks by Western blot analysis; how it was run: as §2
Mus musculus [14] = test: Antidiabetic activity in po dosed STZ-induced Kunming mouse model of diabetes assessed as reduction in HOMA-IR index level administered QD administered via gavage for 4 weeks; how it was run: as §3
Mus musculus [15] = test: Antidiabetic activity in STZ-induced Kunming mouse model of diabetes assessed as increase in Oscillibacter level in feces at 31.25 to 125 mg/kg, po administered QD administered via gavage for 4 weeks by 16S rDNA based Illumina sequencing method
Mus musculus [16] = test: Antidiabetic activity in STZ-induced Kunming mouse model of diabetes assessed as reduction in serum glucose level 125 mg/kg, po administered QD administered via gavage for 4 weeks and measured 4 weeks during compound dosing
How it was run: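 Fasting serum glucose was taken from the tail tip on days 0, 7, 14, 21 and 28 in STZ (35 mg/kg i.p.)/high-fat-diet Kunming mice. Mice were gavaged once daily at 31.25, 62.5 or 125 mg/kg in 0.5 mL, n=10 per group.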

Mus musculus [17] = test: Antidiabetic activity in STZ-induced Kunming mouse model of diabetes assessed as increase in PFK expression level in liver at 125 m/kg, po administered QD administered via gavage for 4 weeks by Western blot analysis; how it was run: as §2
Mus musculus [18] = test: Antidiabetic activity in STZ-induced Kunming mouse model of diabetes assessed as decrease in Prevo-tellaceae Ga6A1 level in feces at 31.25 to 125 mg/kg, po administered QD administered via gavage for 4 weeks by 16S rDNA based DNA sequencing analysis
Mus musculus [19] = test: Antidiabetic activity in STZ-induced Kunming mouse model of diabetes assessed as increase in glucose tolerance 31.25 to 125 mg/kg, po administered QD administered via gavage for 4 weeks and measured on day 26 followed by glucose challenge after 30 mins during compound dosing by OGTT
How it was run: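 On treatment day 26, after a 12 h fast, diabetic mice received oral glucose at 2.0 g/kg. Tail-tip blood glucose was read at 0, 30, 60, 90 and 120 min. Daily gavage dosing was 31.25–125 mg/kg, n=10 per group.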

Mus musculus [20] = test: Antidiabetic activity in STZ-induced Kunming mouse model of diabetes assessed as decrease in Escherichia-Shigella level in feces at 31.25 to 125 mg/kg, po administered QD administered via gavage for 4 weeks by 16S rDNA based Illumina sequencing method
Mus musculus [21] = test: Antidiabetic activity in STZ-induced Kunming mouse model of diabetes assessed as increase in Lachnospiraceae level in feces at 31.25 to 125 mg/kg, po administered QD administered via gavage for 4 weeks by 16S rDNA based DNA sequencing analysis

With `OC[C@H]1NC[C@H](O)[C@@H](O)[C@@H]1O` the Activity (Mus musculus [1]) was “Active”, the Activity (Mus musculus [2]) was “Dose-dependent effect” and the Activity (Mus musculus [3]) was “Active”. For the same molecule, the Activity (Mus musculus [4]) was “Active”, the Activity (Mus musculus [5]) was “Active” and the Activity (Mus musculus [6]) was “Dose-dependent effect”. The Activity (Mus musculus [7]) was “Active”, the Activity (Mus musculus [8]) was “Dose-dependent effect” and the Activity (Mus musculus [9]) was “Active”. For the same molecule, the Activity (Mus musculus [10]) was “Active”, the Activity (Mus musculus [11]) was “Active” and the Activity (Mus musculus [12]) was “Active”. For the same molecule, the Activity (Mus musculus [13]) was “Active”, the Activity (Mus musculus [14]) was “Dose-dependent effect” and the Activity (Mus musculus [15]) was “Active”. The Activity (Mus musculus [16]) was “Active”, the Activity (Mus musculus [17]) was “Active” and the Activity (Mus musculus [18]) was “Active”. The Activity (Mus musculus [19]) was “Active”, the Activity (Mus musculus [20]) was “inactive” and the Activity (Mus musculus [21]) was “Active”.
